Only some compounds are listed: those with a hit (about 2.9% of all), similar ones and a draw of the others.
TAG inh – inhibitors of triacylglycerol accumulation, primary screen, cell-based, uHTS, fluorescence, H9c2; H9c2 cells, Nile Red lipid (TAG) fluorescence; cells loaded with 200 µM oleic acid; inhibition, % at 12.5 µM; 0.66% of 230,000 active; AID 651582, 2012;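 active means pattern-corrected inhibition of lipid staining of at least 50% with the nuclear-stain viability signal not falling by more than 50%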;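 further: 0% = DMSO wells and 100% = triacsin C control wells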
Calb FLC – C. albicans growth inhibition with fluconazole, primary screen, CaCi-2 strain, Alamar Blue fluorescence | growth inhibition, % (test concentration not listed) | C. albicans CaCi-2 + fluconazole, 48 h | 0.57% of 300,000 active;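 active means growth inhibition above about 58% in most replicates, limit read from the data, passing the limit was not always enough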;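 further: all wells also contain fluconazole at 8 µg/ml as a sub-toxic cotreatment; 0% = median of DMSO wells and 100% = median of geldanamycin control wells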
Efflux pump mplx – inhibitors of Candida efflux pumps in yeast, primary screen, S. cerevisiae, Nile Red, multiplex; inhibition, % at 10 µM; AID 485275, 2010; S. cerevisiae Candida pump triplex; 0.44% of 330,000 active;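 active means plate passing quality check with inhibition over a set limit, or well fluorescence over plate mean plus 4 SD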;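 further: Nile Red retained in pooled yeast measured as flow cytometry median fluorescence; 0% = buffer negative control and 100% = Enniatin B positive control; higher means more Nile Red kept so more efflux inhibition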
GalR3 antag – GalR3 antagonists in HEK293 cells, primary screen, cell-based, fluorescence readout. Galanin receptor type 3 (Homo sapiens), O60755. HEK293 GalR3-CNG cAMP membrane potential fluorescence; galR3 body fused to GalR1 C-terminus. inhibition, % at 3 µM. 0.44% of 360,000 active;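 active means inhibition above the screen-wide average plus 3 SD, cut at about 13% in these data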;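 further: forskolin and galanin both at EC90 stimulate the cells; cAMP rise reported by CNG channel membrane potential dye signal; 0% = forskolin plus galanin with DMSO and 100% = forskolin alone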
MC4R ag barr – MC4R agonists recruiting beta-arrestin, primary screen, cell-based, luminescence, agonist arm of biased-ligand search; 0.98% of 360,000 active; U2OS MC4R beta-arrestin complementation; percent of melanotan II response, DMSO zero; activation, % at 8.9 µM;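 active means activation above a per-plate cutoff, the mean activation of sample wells on that plate plus 3 SD, cut at about 8% in these data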
MC4R antag cAMP – MC4R antagonists of cAMP signaling, primary screen, cell-based, TR-FRET, antagonist arm of biased-ligand search; Melanocortin receptor 4 (Homo sapiens), P32245; MC4R-expressing cells, MTII-stimulated cAMP, LANCE TR-FRET; inhibition, % at 6.5 µM; 0.48% of 360,000 active;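 active means inhibition above its plate's cutoff, the mean of tested wells on that plate plus 3 SD, cut at about 29% in these data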;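 further: 0% = Melanotan II alone and 100% = Melanotan II plus saturating MCL0020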
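Assay system: U2OS-MC4R stable cell line; Also added: Melanotan II; Technique: Eu-cAMP/anti-cAMP TR-FRET, emission 671 nm; Times: 30-min compound, 1-h challenge, 1-h detection, room temperature.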
MC4R barr conf – MC4R beta-arrestin agonists, retest, confirmation, cell-based, luminescence, U2OS; shares compounds with MC4R ag barr; U2OS MC4R beta-arrestin recruitment; scaled DMSO 0%, Melanotan II 100%; activation, % at 8.9 µM; 31% of 2,400 active; AID 602192, 2012;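 active means mean activation across replicates above the hit cutoff set in the earlier primary screen, cut at about 8% in these data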
MOR-DOR barr ag – agonists of MOR-DOR heterodimerization, counter-screen for MC4R biased agonist project, cell-based, luminescence; activation, % at 9.2 µM; shares compounds with MC4R ag barr; 5.8% of 2,400 active; U2OS PathHunter beta-arrestin, beta-gal luminescence; percent of deltorphin B response, DMSO zero;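 active means mean activation across replicates exceeds the hit threshold derived in the earlier primary screen, cut at about 18% in these data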;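 further: 100% = deltorphin B at 0.9 µM final and 0% = DMSO alone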
Target sequence (P35372 whole entry, looked up): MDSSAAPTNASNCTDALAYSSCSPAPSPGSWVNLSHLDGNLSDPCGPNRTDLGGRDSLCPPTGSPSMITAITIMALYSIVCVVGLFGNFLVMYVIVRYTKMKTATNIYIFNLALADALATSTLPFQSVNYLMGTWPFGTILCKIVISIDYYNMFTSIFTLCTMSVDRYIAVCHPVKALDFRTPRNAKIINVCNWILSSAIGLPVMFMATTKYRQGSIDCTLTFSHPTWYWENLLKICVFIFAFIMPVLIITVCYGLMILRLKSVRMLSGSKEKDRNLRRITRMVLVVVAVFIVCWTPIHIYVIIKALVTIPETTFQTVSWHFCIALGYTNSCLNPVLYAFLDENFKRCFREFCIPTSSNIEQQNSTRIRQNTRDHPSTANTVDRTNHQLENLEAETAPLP
Target sequence (P41143 whole entry, looked up): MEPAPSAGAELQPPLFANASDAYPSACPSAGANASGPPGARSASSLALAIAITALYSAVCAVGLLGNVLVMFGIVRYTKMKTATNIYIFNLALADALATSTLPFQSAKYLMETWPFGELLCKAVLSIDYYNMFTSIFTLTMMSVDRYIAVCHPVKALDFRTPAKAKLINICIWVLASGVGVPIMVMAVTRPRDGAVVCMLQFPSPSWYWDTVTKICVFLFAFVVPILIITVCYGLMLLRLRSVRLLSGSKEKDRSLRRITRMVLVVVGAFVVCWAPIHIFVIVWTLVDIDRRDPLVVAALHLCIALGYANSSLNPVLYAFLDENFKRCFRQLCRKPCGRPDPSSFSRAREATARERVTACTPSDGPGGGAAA
* hit, by the source's call; ? = inconclusive; . = no result given; ! = a repeat was not active.

SMILES	TAG inh	Calb FLC	Efflux pump mplx	GalR3 antag	MC4R ag barr	MC4R antag cAMP	MC4R barr conf	MOR-DOR barr ag
CCc1ccc(CNC(=O)C2CCCN(c3nnc(C)c4c(C)n(-c5ccccc5)nc34)C2)cc1 (stereo not given)	.	?	0.2	-1.1	19.4*	13.3	2.1	2.8
CN(C)S(=O)(=O)c1ccc2[nH]cc(/C=C/c3nc4ccccc4c(=O)n3-c3ccccc3)c2c1	.	5.9	0.1	-2.0	12.6*	1.3	9.2*	5.4
CC[C@H](C)[C@H]1CNC(=O)C(=O)N1CC1CCN(CC(C)C)CC1	.	.	.	-7.5	.	.	.	.
CCOC(=O)C1=C(COC(=O)Cc2c(F)cccc2Cl)NC(=O)NC1C (stereo not given)	-13.4	.	0.2	-4.1	-0.3	-5.8	.	.
C=CCNc1cccc2c1S(=O)(=O)N[C@H](C)CO2	.	.	.	-5.1	.	.	.	.
CCCCCCOc1ccc(/C(C)=N/NC2=NCCN2)cc1[N+](=O)[O-]	.	?	0.0	7.2	14.3*	4.3	11.5*	10.0
Cc1cc(C)nc(SCC(=O)Nc2ncc(Cc3ccc(Cl)c(Cl)c3)s2)n1	.	0.2	-0.2	0.3	20.8*	1.8	7.4	1.9
COc1cccc(-c2cnc3c(NC(C)=O)cc(-c4cccc(NS(C)(=O)=O)c4)cn23)c1	6.9	.	.	-5.6	8.1	11.5	.	.
CCOC(=O)Cc1csc(NC(=O)c2sc3nc4ccc(C)cc4cc3c2N)n1	.	2.3	0.2	-1.9	19.4*	-4.6	1.5	3.6
O=C(NCc1cccc(C(F)(F)F)c1)c1c[nH]c(=O)s1	17.9	.	.	1.6	-1.3	-0.5	.	.
CN(C)CCNc1ncnc2c1ncn2[C@H]1CN(Cc2cccs2)C[C@@H](CO)O1	11.6	.	.	-2.6	-0.6	2.2	.	.
O=C(NCc1nc(-c2ccccc2)no1)c1ccc2c(c1)OCO2	.	3.6	0.1	-3.4	-0.9	0.4	.	.
COC(=O)c1cc2c(c3c4ccccc4n(S(=O)(=O)c4ccc(C)cc4)c13)C(=O)N(C)C2	.	.	.	-5.8	.	.	.	.
CN(C)C(=O)/C(C#N)=C\c1cc(Br)c(Sc2ccc(Cl)cc2)o1	.	.	0.1	.	13.8*	4.6	0.0	5.6
Cn1c(CCCOc2ccc(Cl)cc2Cl)nnc1SCC(=O)Nc1cccc(F)c1	.	-0.4	-0.3	-9.5	18.8*	-1.7	9.8*	9.5
O=C(NCCc1ccccc1)c1noc2c1CCc1ccccc1-2	.	-0.8	-0.1	-1.1	13.3*	6.1	0.7	4.2
OC(CNCCc1ccc(C(F)(F)F)cc1)COc1cccc2ccccc12 (stereo not given)	.	-7.3	-0.1	-7.9	14.7*	11.8	20.4*	10.2
COc1cc(C2c3[nH]c4ccccc4c3CC3COC(=O)N32)cc(OC)c1O (stereo not given)	77.2	.	.	10.5	-2.2	-15.3	.	.
CC(=O)Nc1cccc(NC(=O)CSc2ccc(C(F)(F)F)cc2[N+](=O)[O-])c1	-11.4	-0.1	0.0	1.4	-0.8	3.4	.	.
COc1ccc(/C=N/NC(=O)c2ccc(Br)cc2)c(OC)c1	-9.3	-8.1	0.0	2.0	0.6	6.4	.	.
O=c1c2[nH]c3ccccc3c2ncn1CCC1=CCCCC1	-28.0	8.5	-0.1	-2.5	7.5	0.9	.	.
CSc1ccc(OC2(C)CCN(Cc3ccc(C(C)C)cc3)C2)cc1 (stereo not given)	-14.1	.	.	-8.1	11.6*	4.6	2.0	5.6
Cc1cccc(OCCn2nc(C(=O)O)c3ccccc3c2=O)c1	-38.5	-5.6	-0.1	4.8	-1.7	-5.3	.	.
CCOc1ccc(OCC(O)CNC2CCN(Cc3ccccc3)CC2)cc1 (stereo not given)	1.7	0.5	0.8	-5.8	1.6	4.8	.	.
COc1cc(/C=C2/C(=N)N3C=CSC3=NC2=O)ccc1OCCCOc1ccccc1C	.	9.3	0.2	-7.5	16.8*	-28.9	12.1*	11.4
SMILES	TAG inh	Calb FLC	Efflux pump mplx	GalR3 antag	MC4R ag barr	MC4R antag cAMP	MC4R barr conf	MOR-DOR barr ag
Cc1c(C(=O)Nc2ccc(-c3nnc4n3CCCCC4)cc2)oc2c1ccc1ccccc12	.	4.5	0.6	-10.7	11.4*	12.8	6.4	3.1
CC(C#N)N1CCN(S(=O)(=O)c2ccc3c(c2)CCC3)CC1 (stereo not given)	3.0	.	0.2	-4.3	2.1	2.7	.	.
CC(=O)Nc1c(C)nn(-c2ccc([N+](=O)[O-])cc2)c1C	-13.9	-14.9	0.0	-0.6	-0.6	9.9	.	.
CCOc1cc(/C=N/N=C(N)N)ccc1OCc1ccc(Cl)cc1	.	104.7*	0.3	11.8	11.6*	-0.4	10.9*	14.4
CCNc1ccc(C(=O)OCC(=O)NCc2ccccc2Cl)cc1[N+](=O)[O-]	.	1.3	-0.1	-8.1	16.0*	-0.1	7.0	3.1
CCNC(=O)C1(C)CCCN(C(=O)c2nc(C)oc2C)C1 (stereo not given)	2.9	.	.	-7.7	0.6	2.5	.	.
CCc1ccc(OCCNC(=O)OCc2ccccc2)cc1	.	-6.1	0.1	8.6	10.0*	-8.3	1.9	3.8
Cc1cc(SCc2cc(=O)[nH]c3ccccc23)nc2ccccc12	.	-0.4	0.0	-3.5	11.7*	-2.7	2.9	4.9
Cc1cc(C)nc(Nc2n[nH]c(COc3ccc4ccccc4c3)n2)n1	.	-1.5	0.3	-2.5	16.1*	0.3	-0.2	2.9
COc1ccc(C(CCNCc2ccc(N(C)C)cc2)C(C)C)cc1 (stereo not given)	36.5	-21.9	0.2	-0.5	2.5	-0.1	.	.
O=c1c2ccccc2oc2c1oc1ccccc12	-15.8	.	-0.3	-7.1	-1.2	-3.3	.	.
CC1CC(C)(C)CC2(C1)NC(=O)N(CC(=O)OCc1ccc(Br)cc1)C2=O (stereo not given)	12.8	.	0.3	-3.8	14.0*	-0.9	-0.7	6.5
COc1ccc2c(c1)CCc1c(C(=O)Nc3ccc(OC)c(OC)c3)noc1-2	.	15.0	0.0	-7.5	19.9*	0.9	2.5	8.5
Oc1cc(Nc2ccccc2)cc2cccnc12	5.1	.	0.1	-7.7	-1.3	-7.9	.	.
O=C(N[C@H](C(=O)N1CCC[C@H]1C(=O)NC1CCCC1)c1ccccc1)c1ccc(Cl)cc1Cl	.	.	.	-7.7	.	.	.	.

Assay outcomes: PubChem BioAssay, several laboratories
